Each structure is given as a SMILES string. Activity calls are given as the source filed them.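 The calls were made as follows: active = current rise at least 3 SD above the untreated control mean in each of two repeat wells; inactive = the rest.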

Sequence of Potassium voltage-gated channel subfamily KQT member 1 (Homo sapiens) (P51787 whole entry, looked up): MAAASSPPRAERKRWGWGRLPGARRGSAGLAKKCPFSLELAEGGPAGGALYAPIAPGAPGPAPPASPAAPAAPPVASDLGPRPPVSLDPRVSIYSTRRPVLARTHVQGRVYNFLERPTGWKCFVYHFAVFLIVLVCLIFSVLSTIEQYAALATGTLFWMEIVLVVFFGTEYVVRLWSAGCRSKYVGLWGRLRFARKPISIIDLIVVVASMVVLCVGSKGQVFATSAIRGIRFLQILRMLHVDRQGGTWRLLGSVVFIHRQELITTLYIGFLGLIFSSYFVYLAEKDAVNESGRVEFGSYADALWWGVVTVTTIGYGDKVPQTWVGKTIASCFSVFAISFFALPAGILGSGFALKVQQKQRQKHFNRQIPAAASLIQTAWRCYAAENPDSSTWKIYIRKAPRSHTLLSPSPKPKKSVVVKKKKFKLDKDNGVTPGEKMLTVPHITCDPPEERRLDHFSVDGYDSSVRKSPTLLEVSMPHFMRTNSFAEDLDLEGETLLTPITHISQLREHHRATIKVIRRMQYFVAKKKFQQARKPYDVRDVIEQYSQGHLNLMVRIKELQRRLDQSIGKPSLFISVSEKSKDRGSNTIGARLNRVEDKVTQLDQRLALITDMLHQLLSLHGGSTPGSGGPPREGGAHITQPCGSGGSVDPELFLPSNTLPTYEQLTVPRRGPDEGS

In the experiment the target is Potassium voltage-gated channel subfamily KQT member 1 (Homo sapiens) (UniProt P51787). As to the kind of experiment: KCNQ1 channel current potentiators, confirmation, orthogonal assay for KCNQ1 potentiator project, IonWorks patch clamp, KCNQ1-CHO cells (AID 493184).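 As to current potentiation: percent change of the same well's current before compound addition so 0% = no change.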 Particulars: automated patch clamp current, at 10 µM; hits give high values. In a few lines:
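Test system: KCNQ1-expressing CHO cells. Medium: pH 7.4 external bath. Probe or stimulus: voltage step from -90 mV holding to +40 mV, 2,000 ms. Compound: 10 µM final, single point. Detection: automated perforated-patch electrophysiology. Read-out: percent current increase versus pre-compound level. Repeats: two replicates.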
Background: In patch-clamp work, channel activity is measured electrically.
`CCCCn1c(N)c(N(CC)C(=O)CSCc2c(C)noc2C)c(=O)[nH]c1=O`: the outcome was inactive.

Take `CC(Sc1n[nH]c(N)n1)C(=O)NC1CCCCC1C` (centres undefined): the outcome was inactive.

With `COc1ccccc1C(=O)OCC(=O)Nc1ccc(Cl)cn1`, the result was inactive.

As to `COc1cccc(C(=O)NNC(=O)C(=O)Nc2cccc(Cl)c2C)c1`, the result was inactive.

On to `CN1CCN(CC/C=C2/c3ccccc3Sc3ccc(S(=O)(=O)N(C)C)cc32)CC1`, for which the result was inactive.

On to `CC(C)c1nc2n[nH]c(N)c2c2c1CCCC2`, for which the outcome was inactive.

With `O=C(c1ccc(S(=O)(=O)N2CCCC2)cc1)N1CCN(c2cccc(Cl)c2)CC1`, the result was inactive.

Turning to `CCCOc1ccc(-c2c(=O)n(O)c3ccccc3[n+]2[O-])cc1`, the outcome was inactive.

Turning to `Cc1cccc(NC(=S)NC(=O)c2ccc(Br)o2)c1C`, the outcome was inactive.

With `COCCn1cnc2c1c(=O)n(CC#N)c(=O)n2Cc1ccccc1`, the result was inactive.

In the case of `COc1ccc(-c2sc(C(=O)c3ccc(Cl)cc3Cl)cc2CC(=O)O)cc1`, the current potentiation was 33.9% (active).

`CC(C)c1ccc(C(=O)NC2=NCCS2)cc1`: the result was inactive.

For `COc1ccc(-c2cc(C(=O)Nc3c(Cl)cc(Cl)cc3Cl)c3ccccc3n2)cc1OC`, the result was inactive.

Regarding `CCOC(=O)/C(C)=N/NC(=O)c1ccc([N+](=O)[O-])cc1`, the outcome was inactive.

For `CCOC(=O)c1c(NC(=S)NCC2CCCO2)sc(C)c1C` (centres undefined), the result was inactive.

Consider `CC(=O)OC1OCCOC1NC(=S)Nc1ccc(C)cc1` (centres undefined), for which the outcome was inactive.

Turning to `CCCCOC(=O)c1ccc(NC(=S)NC(=O)c2c(Cl)cnn2CC)cc1`, the outcome was inactive.

Consider `COc1cccc(OCC(=O)NNC(=O)C(=O)Nc2cccc(C)c2)c1`, for which the outcome was inactive.

On to `O=C(/C=C/c1ccccc1)C1C(=O)c2ccccc2C1=O`, for which the outcome was inactive.

(Values after PubChem BioAssay.)
